Molecules are shown by their SMILES. pKi: −log10 of the molar value. The source made the active and inactive calls.

In one assay the target is Mu-type opioid receptor (Rattus norvegicus, UniProt P33535). The assay can be described thus: Displacement of [3H]DAMGO from mu opioid receptor in Sprague-Dawley rat brain membrane by liquid scintillation counting. The class given is cell membranes. (In general: Loss of bound radioactivity is the signal in a displacement assay; it reports binding, not function.)
Sequence of Mu-type opioid receptor (P33535 whole entry): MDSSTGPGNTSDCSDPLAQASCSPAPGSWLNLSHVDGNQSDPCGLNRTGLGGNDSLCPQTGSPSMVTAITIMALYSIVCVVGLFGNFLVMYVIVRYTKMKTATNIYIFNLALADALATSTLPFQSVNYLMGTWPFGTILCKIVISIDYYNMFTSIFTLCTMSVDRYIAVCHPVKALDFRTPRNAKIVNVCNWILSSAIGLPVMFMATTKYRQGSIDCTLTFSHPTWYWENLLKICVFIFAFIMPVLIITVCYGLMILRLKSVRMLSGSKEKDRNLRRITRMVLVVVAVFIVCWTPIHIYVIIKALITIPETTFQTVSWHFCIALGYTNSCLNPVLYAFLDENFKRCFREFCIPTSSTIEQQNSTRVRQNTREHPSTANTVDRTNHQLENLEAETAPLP
The target in assay [1] is Kappa-type opioid receptor (Cavia porcellus, UniProt P41144). The assay can be described thus: Displacement of [3H][Ile5,6]deltorphin 2 from delta opioid receptor in Sprague-Dawley rat brain membrane by liquid scintillation counting. It is filed as cell membranes.
Sequence of Kappa-type opioid receptor (P41144 whole entry): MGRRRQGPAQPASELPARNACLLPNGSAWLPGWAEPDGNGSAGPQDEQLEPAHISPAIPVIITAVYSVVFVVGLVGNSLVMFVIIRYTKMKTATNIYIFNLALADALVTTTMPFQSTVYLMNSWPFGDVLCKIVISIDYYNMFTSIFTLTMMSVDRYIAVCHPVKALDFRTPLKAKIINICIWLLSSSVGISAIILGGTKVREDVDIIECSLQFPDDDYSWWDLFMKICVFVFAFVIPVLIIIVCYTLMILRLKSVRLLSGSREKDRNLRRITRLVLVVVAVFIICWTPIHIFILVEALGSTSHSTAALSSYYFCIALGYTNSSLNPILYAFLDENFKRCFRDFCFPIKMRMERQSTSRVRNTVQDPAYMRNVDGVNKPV
Assay [2] is described as follows: Displacement of [3H]U69593 from kappa opioid receptor in guinea pig brain membrane by liquid scintillation counting. The class given is cell membranes, Cavia porcellus.
Assay [3] relates to Rattus norvegicus. The experiment in a line: Antinociceptive activity in sc dosed Sprague-Dawley rat assessed as thermal-stimulus induced tail flick latency after 0.5 hrs. The class given is functional. Background: Hot-plate and tail-flick tests time the reaction to a heat stimulus.
Assay [4] relates to Rattus norvegicus. The experiment in a line: Antinociceptive activity in sc dosed Sprague-Dawley rat assessed as thermal-stimulus induced tail flick latency after 1 hrs. The class given is functional.
Assay [5] has as its system Rattus norvegicus. The experiment in a line: Antinociceptive activity in sc dosed Sprague-Dawley rat assessed as thermal-stimulus induced tail flick latency after 2 hrs. The class given is functional.
Assay [6] has as its system Rattus norvegicus. The experiment in a line: Antinociceptive activity in sc dosed Sprague-Dawley rat assessed as thermal-stimulus induced tail flick latency after 3 hrs. It is filed as functional.
For assay [7], the system named is Rattus norvegicus. The assay can be described thus: Antinociceptive activity in sc dosed Sprague-Dawley rat assessed as thermal-stimulus induced tail flick latency relative to morphine. The class given is functional.
The species entered for assay [8] is Rattus norvegicus. Conditions: Sprague-Dawley, at 426 nmol/kg.
The species entered for assay [9] is Rattus norvegicus. Conditions: Sprague-Dawley, at 426 nmol/kg. The source holds these as a separate data set.
For assay [10], the system named is Rattus norvegicus. The experiment in a line: Antinociceptive activity in Sprague-Dawley rat inflammatory model assessed as paw withdrawal latency at 183 nmol/kg, sc administered post carrageenan challenge. The class given is functional, organism-based.
Assay [11] concerns Rattus norvegicus. The experiment in a line: Antinociceptive activity in Sprague-Dawley rat inflammatory model assessed as paw withdrawal latency at 170 nmol/kg, sc administered post carrageenan challenge. The class given is functional, organism-based. An outline of the steps: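 Male Sprague-Dawley rats (250 g), unanesthetized; unilateral inflammation from 100 μL 1% carrageenan into the right hindpaw plantar surface. At 3 h post-carrageenan, compound given sc in 0.9% saline (100 μL); saline controls; 4–7 rats per group. Randall–Selitto paw pressure (blunt wedge piston, 48 g/s, 20 s cutoff) applied to the dorsal paw. Response is % change in withdrawal latency from the 3 h pre-drug value.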

A word on the pKi: it is the Ki on a negative log10 scale, so that one unit is a factor of ten. A word on the ED50: it is the dose at which the effect has come halfway, by size or by number of responders. Consider `CN1CC[C@]23c4c5ccc(O)c4O[C@H]2[C@H](NCC(=O)OC(C)(C)C)CC[C@@]3(OCCCc2ccccc2)[C@H]1C5`, for which the values for the pKi (at Mu-type opioid receptor; in [1]; in assay [2]) were 8.99, 8.69 and 9.04, respectively. The ED50 amounted to 0.164 µmol/kg with Rattus norvegicus [3], 0.0923 µmol/kg in the assay on Rattus norvegicus [4], 0.124 µmol/kg in the assay on Rattus norvegicus [5] and 0.189 µmol/kg in the assay on Rattus norvegicus [6]. In addition, in the assay with Rattus norvegicus [7], the “fold change (FC)” value amounted to 66.

For `C=CC[N+]1(C)CC[C@]23c4c5ccc(O)c4O[C@H]2C(=O)CC[C@@]3(O)[C@H]1C5` (stereo partly drawn), the inhibition entry in the assay listed under Rattus norvegicus [8] and in the assay filed under Rattus norvegicus [9] was “Active” each time.

Take `CC(C)(C)OC(=O)CN[C@@H]1CC[C@@]2(OCCCc3ccccc3)[C@H]3Cc4ccc(O)c5c4[C@@]2(CCN3CC2CC2)[C@H]1O5`: the pKi was 9.00 on Mu-type opioid receptor, 8.75 in assay [1] and 9.40 in assay [2]. Further, the 50% effective dose (ED50) stood at 0.0338 µmol/kg in the assay with Rattus norvegicus [3], 0.0268 µmol/kg with Rattus norvegicus [4], 0.0344 µmol/kg with Rattus norvegicus [5] and 0.056 µmol/kg in the assay on Rattus norvegicus [6].

For `CC(C)(C)OC(=O)CN[C@H]1CC[C@@]2(OCCCc3ccccc3)[C@H]3Cc4ccc(O)c5c4[C@@]2(CCN3CC2CC2)[C@H]1O5`, the values for the pKi (at Mu-type opioid receptor; in [1]; in assay [2]) were 8.86, 8.83 and 8.95, respectively. Further, the ED50 in the assay on Rattus norvegicus [3] came to 0.365 µmol/kg; with Rattus norvegicus [4], 0.348 µmol/kg; in the assay with Rattus norvegicus [5] it was 0.363 µmol/kg; in the assay with Rattus norvegicus [6], 0.427 µmol/kg. Besides, the “fold change (FC)” value with Rattus norvegicus [7] is recorded as 17.

Take `CN1CC[C@]23c4c5ccc(O)c4O[C@H]2[C@@H](O)C=C[C@H]3[C@H]1C5` [MORPHINE]: the ED50 in the assay with Rattus norvegicus [3] came to 6.05 µmol/kg; in the assay with Rattus norvegicus [4] it was 7.63 µmol/kg; in the assay with Rattus norvegicus [5] it was 13.3 µmol/kg.

As for `CO[C@@]12CC[C@@H](NCC(=O)O)[C@@H]3Oc4c(O)ccc5c4[C@@]31CCN(C)[C@@H]2C5`, the ED50 in the assay with Rattus norvegicus [3] turned out to be 0.0508 µmol/kg; in the assay with Rattus norvegicus [4], 0.029 µmol/kg; in the assay on Rattus norvegicus [5], 0.0433 µmol/kg. For the same compound, the result with Rattus norvegicus [10] was Active.

Take `CN1CC[C@]23c4c5ccc(O)c4O[C@H]2[C@@H](NCC(=O)O)CC[C@@]3(OCCCc2ccccc2)[C@H]1C5`: the outcome in the assay with Rattus norvegicus [11] was Active.

With `CN1CC[C@]23c4c5ccc(O)c4O[C@@]2(C)C(=O)CC[C@@]3(OCCCc2ccccc2)[C@H]1C5`, the negative logarithm of the Ki (pKi) was 9.27 in assay [1] and 9.85 in assay [2].

For the compound `CN1CC[C@]23c4c5ccc(O)c4O[C@H]2[C@@H](NCC(=O)OC(C)(C)C)CC[C@@]3(OCCCc2ccccc2)[C@H]1C5`, the negative-log Ki (pKi) at Mu-type opioid receptor is 8.85; in assay [1] it was 8.90; in assay [2], 9.00. Further, the ED50 is 0.0635 µmol/kg with Rattus norvegicus [3], 0.0583 µmol/kg in the assay on Rattus norvegicus [4], 0.084 µmol/kg in the assay with Rattus norvegicus [5] and 0.148 µmol/kg in the assay with Rattus norvegicus [6]. Further, the “fold change (FC)” value in the assay on Rattus norvegicus [7] came to 104.

With `CN1CC[C@]23c4c5ccc(O)c4O[C@H]2[C@H](NCC(=O)O)CC[C@@]3(OCCCc2ccccc2)[C@H]1C5`, the outcome in the assay with Rattus norvegicus [11] was Active.

As to `Cl.Cl.O=C(O)CN[C@H]1CC[C@@]2(OCCCc3ccccc3)[C@H]3Cc4ccc(O)c5c4[C@@]2(CCN3CC2CC2)[C@H]1O5`, the values for the pKi (at Mu-type opioid receptor; in [1]; in assay [2]) were 9.57, 9.19 and 9.48, respectively. The ED50 turned out to be 1.39 µmol/kg in the assay with Rattus norvegicus [3], 0.349 µmol/kg in the assay on Rattus norvegicus [4], 0.433 µmol/kg with Rattus norvegicus [5] and 0.543 µmol/kg in the assay with Rattus norvegicus [6]. In the assay on Rattus norvegicus [7], the “fold change (FC)” value amounted to 17.

In the case of `CO[C@@]12CC[C@H](NCC(=O)O)[C@@H]3Oc4c(O)ccc5c4[C@@]31CCN(C)[C@@H]2C5`, the ED50 with Rattus norvegicus [3] turned out to be 0.137 µmol/kg; in the assay on Rattus norvegicus [4] it was 0.0585 µmol/kg; with Rattus norvegicus [5], 0.143 µmol/kg; in the assay on Rattus norvegicus [6] it was 0.437 µmol/kg.

Turning to `Cl.Cl.O=C(O)CN[C@@H]1CC[C@@]2(OCCCc3ccccc3)[C@H]3Cc4ccc(O)c5c4[C@@]2(CCN3CC2CC2)[C@H]1O5`, the results for the negative-log Ki (pKi) (at Mu-type opioid receptor; in assay [1]; in [2]) were 9.70, 9.19 and 9.46, respectively. Moreover, the ED50 with Rattus norvegicus [3] was 1.56 µmol/kg; with Rattus norvegicus [4], 0.183 µmol/kg; in the assay on Rattus norvegicus [5], 0.147 µmol/kg. Moreover, the “fold change (FC)” value in the assay on Rattus norvegicus [7] turned out to be 41.
